These results are taken from PubChem BioAssay.

The source made the active and inactive calls.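 Rule for the calls, unless noted: active = inhibition at or above 50% at 10 µM; inactive = inhibition below 50%.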

What is called inhibition is the drop in the measured response relative to a control, in per cent.

Experiment [1] can be described thus: inhibitors of TNFa-induced NFkB p65 translocation, primary screen, imaging, HUVEC, MLSMR starter and 10KST1 sets (AID 438;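 active = inhibition above 20% together with a positive visual image hit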;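 note: compound added about 3h40 before a 20 min TNFalpha stimulation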;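 for inhibition: signal is the nuclear over cytoplasmic p65 intensity ratio per well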). Particulars: HUVEC TNFa-induced p65 nuclear translocation; cell count: measured here: nuclei count (cytotoxicity indicator), at 2.08 µM; inhibition: at 2 µM, stronger effect = higher value, 0% TNFa-plus-vehicle, 100% no-TNFa wells.
Experiment [2] is described as follows: inhibitors of mutant huntingtin aggregation, primary screen, imaging, exon1htt(103Q)mCFP cells, high-content imaging (AID 483;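 active = visual image review flags a hit and inhibition of aggregation exceeds 20%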;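 note: compound exposure lasted 3 days before fixation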;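 for nuclei count: percent of the per-plate median nuclei count of sample wells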). Particulars: exon1htt(103Q)mCFP cell line, aggregate imaging, at 2 µM; inhibition of aggregation: stronger effect = higher value; nuclei count: measured here: cell count, toxicity.
Experiment [3] can be described thus: inhibitors of E-selectin induction by TNFa, primary screen, imaging, HUVEC, immunofluorescence, MLSMR starter and 10KST1 sets (AID 487;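 active = visually confirmed hit in the image check and inhibition above 20%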;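 for inhibition: signal is fraction of cell area covered by stained E-selectin grains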;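 for nuclei count: 100% = median nuclei count of all wells on the same plate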). Particulars: HUVEC TNFalpha-induced E-selectin immunofluorescence imaging, at 2 µM; inhibition: stronger effect = higher value; nuclei count: measured here: cell number, toxicity.
Experiment [4] deals with Voltage-gated potassium channel subunit beta-2 (Rattus norvegicus) (UniProt P62483). Put plainly: KvBeta enzyme negative modulators, primary screen, biochemical, NADPH fluorescence (AID 622;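 active = fluorescence slope higher than the sample average by over 3 SD, cut at about -0.22 in these data, passing the limit was not always enough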;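 note: slope of raw intensity against log time taken from 70 to 1610 s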). Particulars: recombinant KvBeta, 4-cyanobenzaldehyde reduction, at 10 µM, stronger effect = higher value.
Sequence of Voltage-gated potassium channel subunit beta-2 (Rattus norvegicus) (P62483 whole entry, looked up): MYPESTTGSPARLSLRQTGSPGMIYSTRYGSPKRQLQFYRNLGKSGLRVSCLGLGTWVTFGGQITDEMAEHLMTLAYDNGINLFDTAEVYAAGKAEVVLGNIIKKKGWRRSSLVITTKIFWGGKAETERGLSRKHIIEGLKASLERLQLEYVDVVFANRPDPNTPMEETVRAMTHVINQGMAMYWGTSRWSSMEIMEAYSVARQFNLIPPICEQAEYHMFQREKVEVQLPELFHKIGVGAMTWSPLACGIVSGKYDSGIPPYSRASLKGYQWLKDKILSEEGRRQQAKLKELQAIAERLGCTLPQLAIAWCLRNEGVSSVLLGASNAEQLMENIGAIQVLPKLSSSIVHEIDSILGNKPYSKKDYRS
Experiment [5] shares this target. The experiment is described as follows: KvBeta positive modulators, primary screen, biochemical, NADPH fluorescence (AID 623;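 active = NADPH fluorescence slope more negative than the mean of all samples by about 3 SD, 99.7% confidence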;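 note: fluorescence intensity change per second fitted from 20 to 320 s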). The settings on record: Recombinant KvBeta, NADPH fluorescence decrease slope, 10 min; at 10 µM; stronger effect = lower value.
For experiment [6], the target named is Muscarinic acetylcholine receptor M4 (Homo sapiens) (UniProt P08173). The experiment is described as follows: compounds altering M4/GIRK thallium flux, either direction, primary screen, M4 allosteric agonist project, cell-based, HEK293 M4/GIRK, BTC-AM (AID 625;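 active = fluorescence slope after compound addition differing from the mean of all tested samples at 99.7% confidence, mostly higher but some lower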;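 note: thallium influx through GIRK channels coupled to M4 in HEK293 cells with BTC-AM dye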). The settings on record: at 10 µM, actives lie on both sides. The method, boiled down: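 Assay system: HEK293 cells with M4 receptor and GIRK channels / Controls: carbachol and DMSO controls / Schedule: 1 h dye loading, 2 min kinetic read / Technique: kinetic fluorescence with BTC-AM dye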
Sequence of Muscarinic acetylcholine receptor M4 (Homo sapiens) (P08173 whole entry, looked up): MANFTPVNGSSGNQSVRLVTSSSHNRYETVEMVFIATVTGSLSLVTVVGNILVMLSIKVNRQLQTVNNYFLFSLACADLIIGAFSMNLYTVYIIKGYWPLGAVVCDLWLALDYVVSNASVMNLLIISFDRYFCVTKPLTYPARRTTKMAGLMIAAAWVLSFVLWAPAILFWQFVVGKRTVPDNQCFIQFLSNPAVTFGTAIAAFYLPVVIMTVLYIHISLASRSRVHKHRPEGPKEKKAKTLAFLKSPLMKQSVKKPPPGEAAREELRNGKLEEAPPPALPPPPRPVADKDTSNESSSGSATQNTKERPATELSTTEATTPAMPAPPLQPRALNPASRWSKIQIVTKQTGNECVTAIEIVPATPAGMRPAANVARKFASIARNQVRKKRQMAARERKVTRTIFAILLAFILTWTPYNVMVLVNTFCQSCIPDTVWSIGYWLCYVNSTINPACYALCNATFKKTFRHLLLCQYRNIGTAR

Experiment [7] is described as follows: inhibitors of Sendai virus-induced IRF3 signaling, primary screen, TLR/RLR signaling modifier project, cell-based, Sendai virus stimulus, luciferase, 10K MLSCN set (AID 602276).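 Note: firefly luciferase from ISG56 promoter only with Renilla not read in this screen; 0% = Sendai virus plus DMSO and 100% = medium plus DMSO without virus.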 The settings on record: HEK293 RL24 IRF3 luciferase reporter, at 10 µM, stronger effect = higher value. A general note: In a reporter assay the amount or activity of a reporter protein is the signal.

A short description of experiment [8]: inhibitors of poly I:C-induced TLR3 signaling, primary screen, cell-based, poly I:C stimulus, luciferase, 10K MLSCN set (AID 602277;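 active = inhibition of the reporter signal at or above 50%; inactive = inhibition below 50%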). The settings on record: HEK293-TLR3 RL24 IRF3 luciferase reporter, at 10 µM, stronger effect = higher value.

For the compound `CCCc1n[nH]c2c1/C(=N/O)CC(c1ccccc1)C2` (centres undefined), the cell count in experiment [1] came out at 522. Further, the inhibition in experiment [1] was -13.6% (inactive); in experiment [3], -7.4% (inactive); in experiment [7], 8.69% (inactive); in experiment [8], -7.88% (inactive). Also, in experiment [2], the inhibition of aggregation was 3.1% (inactive). Also, the values for the nuclei count in experiment [2] and in experiment [3] were 93.4% and 110%, respectively. Moreover, the fluorescence slope in experiment [4] was -0.594 (inactive); in experiment [6], 0.0053 (inactive). In experiment [5], the NADPH fluorescence slope was 4.1e-05 (inactive).
As to `COc1cc(C)nc(NS(=O)(=O)c2ccc(C)cc2)n1`, in experiment [1], the cell count was determined as 399. In addition, the inhibition in experiment [1] is 3.9% (inactive); in experiment [3] it was -45.6% (inactive); in experiment [7], 20.8% (inactive); in experiment [8], 23% (inactive). For the same compound, in experiment [2], the inhibition of aggregation is -0.3% (inactive). Moreover, the results for the nuclei count in experiment [2] and in experiment [3] were 97.2% and 109%, respectively. For the same compound, the fluorescence slope in experiment [4] was -0.563 (inactive); in experiment [6], 0.00648 (inactive). Besides, in experiment [5], the NADPH fluorescence slope is -2.7e-05 (inactive).
Take `COc1ccc(CNC(=O)Cn2nc(C(F)(F)F)c3c2CCC3)cc1`: in experiment [1], the cell count was found to be 620. Further, the inhibition in experiment [1] is -13.3% (inactive); in experiment [3], -56.6% (inactive); in experiment [7] it was 6.68% (inactive); in experiment [8], 19.7% (inactive). Further, the inhibition of aggregation in experiment [2] is -8% (inactive). Besides, the results for the nuclei count in experiment [2] and in experiment [3] were 103% and 116%, respectively. Also, the figures for the fluorescence slope in experiment [4] and in experiment [6] were -0.396 (inactive) and 0.00662 (inactive), respectively. For the same compound, the NADPH fluorescence slope in experiment [5] is -9.3e-05 (inactive).
`CCCCC(=NCCO)C1=C(O)C(C(=O)OC)C(C)(C)CC1=O` (centres undefined): the cell count in experiment [1] stood at 473. The inhibition in experiment [1] is 1.8% (inactive); in experiment [3] it was -64.1% (inactive); in experiment [7], 16.3% (inactive); in experiment [8], 18.4% (inactive). For the same compound, in experiment [2], the inhibition of aggregation was 0.5% (inactive). Moreover, the nuclei count is 102% in experiment [2] and 167% in experiment [3]. The results for the fluorescence slope in experiment [4] and in experiment [6] were -0.407 (inactive) and 0.00804 (inactive), respectively. For the same compound, in experiment [5], the NADPH fluorescence slope is 5e-05 (inactive).
Turning to `CCOC(=O)C1CCN(C(=O)Nc2ccc(Cl)cc2Cl)CC1`, in experiment [1], the cell count was 262. Also, the inhibition in experiment [1] is 0% (inactive); in experiment [3], -16.8% (inactive); in experiment [7], 14% (inactive); in experiment [8], 1.16% (inactive). For the same compound, the inhibition of aggregation in experiment [2] is 25.3% (inactive). Further, the values for the nuclei count in experiment [2] and in experiment [3] were 89.6% and 80.6%, respectively. Also, the values for the fluorescence slope in experiment [4] and in experiment [6] were -0.463 (inactive) and 0.00434 (inactive), respectively. Moreover, the NADPH fluorescence slope in experiment [5] is -4.6e-05 (inactive).
As for `C=CCNC(=O)CNS(=O)(=O)c1ccc(F)cc1`, the cell count in experiment [1] came to 443. Further, the inhibition in experiment [1] is -2.6% (inactive); in experiment [3], 36.9% (inactive); in experiment [7], 19.3% (inactive); in experiment [8], 45.8% (inactive). In addition, the inhibition of aggregation in experiment [2] is 11.8% (inactive). The nuclei count in experiment [2] was 73.9%; in experiment [3] it was 88%. Besides, the figures for the fluorescence slope in experiment [4] and in experiment [6] were -0.592 (inactive) and 0.00626 (inactive), respectively. Besides, the NADPH fluorescence slope in experiment [5] was 1e-05 (inactive).
For `CCN(CC)CCNC(=O)C1CCN(S(=O)(=O)N2CCCCC2)CC1`, the cell count in experiment [1] turned out to be 634. In addition, the inhibition was 2.6% (inactive) in experiment [1], -41.5% (inactive) in experiment [3], 11.3% (inactive) in experiment [7] and 15.8% (inactive) in experiment [8]. For the same compound, in experiment [2], the inhibition of aggregation was -30.2% (inactive). In addition, the nuclei count in experiment [2] was 48.9%; in experiment [3], 109%. Moreover, the fluorescence slope in experiment [4] was -0.412 (inactive); in experiment [6], 0.00434 (inactive). The NADPH fluorescence slope in experiment [5] was 2.2e-05 (inactive).
As for `CCOc1ccc(C(c2nnnn2Cc2ccccc2)N2CCN(C(=O)c3ccco3)CC2)cc1` (centres undefined), the cell count in experiment [1] worked out at 621. Also, the inhibition in experiment [1] is -0.2% (inactive); in experiment [3], 20% (inactive); in experiment [7], -3.47% (inactive); in experiment [8], 9.07% (inactive). Also, the inhibition of aggregation in experiment [2] was -6.3% (inactive). The figures for the nuclei count in experiment [2] and in experiment [3] were 101% and 104%, respectively. For the same compound, the fluorescence slope in experiment [4] is -0.492 (inactive); in experiment [6] it was 0.00546 (inactive). Further, in experiment [5], the NADPH fluorescence slope was -2.2e-06 (inactive).
On to `O=C(O)c1cnn2c1NC(c1ccc(F)cc1)CC2C(F)(F)F` (centres undefined), for which the cell count in experiment [1] stood at 613. The inhibition was 10.2% (inactive) in experiment [1], -85.7% (inactive) in experiment [3], 10.7% (inactive) in experiment [7] and 1.93% (inactive) in experiment [8]. In experiment [2], the inhibition of aggregation was -6.3% (inactive). The nuclei count stood at 99.2% in experiment [2] and 116% in experiment [3]. Moreover, the fluorescence slope is -0.472 (inactive) in experiment [4] and 0.00543 (inactive) in experiment [6]. Moreover, in experiment [5], the NADPH fluorescence slope was -4.5e-05 (inactive).
With `CCn1c(=O)cc(SCC(=O)N2CCN(C3CCCCC3)CC2)c2ccccc21`, the cell count in experiment [1] came out at 417. Further, the inhibition was -5.2% (inactive) in experiment [1], -69.8% (inactive) in experiment [3], 8.4% (inactive) in experiment [7] and 65.5% (active) in experiment [8]. For the same compound, the inhibition of aggregation in experiment [2] is -6.7% (inactive). The nuclei count in experiment [2] came to 131%; in experiment [3], 108%. The fluorescence slope in experiment [4] was -0.565 (inactive); in experiment [6] it was 0.0055 (inactive). In addition, the NADPH fluorescence slope in experiment [5] was 1.7e-06 (inactive).
Regarding `O=C(O)C1C2CCC(C2)C1C(=O)NCCCn1ccnc1` (centres undefined), in experiment [1], the cell count was determined as 486. Moreover, the inhibition is 0% (inactive) in experiment [1], 65.4% (active) in experiment [3], -12.1% (inactive) in experiment [7] and -16.7% (inactive) in experiment [8]. The inhibition of aggregation in experiment [2] was 18.3% (inactive). The nuclei count was 72.3% in experiment [2] and 65.1% in experiment [3]. Moreover, the fluorescence slope in experiment [4] is -0.491 (inactive); in experiment [6], 0.0041 (inactive). Besides, the NADPH fluorescence slope in experiment [5] is -8.2e-05 (inactive).
For `O=C(CCC(=O)N1CCN(S(=O)(=O)c2ccccc2)CC1)c1cccs1`, the cell count in experiment [1] came to 633. Moreover, the inhibition was -1.3% (inactive) in experiment [1], -176% (inactive) in experiment [3], -5.43% (inactive) in experiment [7] and -3.56% (inactive) in experiment [8]. The inhibition of aggregation in experiment [2] was -22.1% (inactive). In addition, the values for the nuclei count in experiment [2] and in experiment [3] were 102% and 153%, respectively. The fluorescence slope was -0.568 (inactive) in experiment [4] and 0.00592 (inactive) in experiment [6]. Besides, the NADPH fluorescence slope in experiment [5] was -7e-05 (inactive).
Turning to `Cc1c(C(=O)O)oc2ccc(S(=O)(=O)NCCC3=CCCCC3)cc12`, in experiment [1], the cell count came to 652. Moreover, the inhibition in experiment [1] is 9.2% (inactive); in experiment [3], -36.3% (inactive); in experiment [7] it was 3.33% (inactive); in experiment [8], 15.9% (inactive). For the same compound, the inhibition of aggregation in experiment [2] is 5% (inactive). In addition, the results for the nuclei count in experiment [2] and in experiment [3] were 88% and 114%, respectively. The fluorescence slope was -0.454 (inactive) in experiment [4] and 0.0068 (inactive) in experiment [6]. Further, in experiment [5], the NADPH fluorescence slope is 4.4e-05 (inactive).
As for `Cc1occc1C(=O)Nc1cccnc1`, the cell count in experiment [1] was 537. Further, the inhibition in experiment [1] is -21.3% (inactive); in experiment [3] it was -9.9% (inactive); in experiment [7] it was 18.2% (inactive); in experiment [8], 7.63% (inactive). In addition, in experiment [2], the inhibition of aggregation is -33.6% (inactive). Further, the nuclei count in experiment [2] came to 108%; in experiment [3], 84.1%. Also, the fluorescence slope in experiment [4] is -0.538 (inactive); in experiment [6], 0.00413 (inactive). Moreover, the NADPH fluorescence slope in experiment [5] is -4.1e-05 (inactive).
